Results from different studies.
ELANE: Neutrophil elastase (ELANE, Homo sapiens, UniProt P08246)
MCU: Calcium uniporter protein, mitochondrial (MCU, Homo sapiens, UniProt Q8NE86)
MTOR: Serine/threonine-protein kinase mTOR (MTOR, Homo sapiens, UniProt P42345)
BACE1: Beta-secretase 1 (BACE1, Homo sapiens, UniProt P56817)

`COc1ccc(C(=O)O)cc1S(=O)(=O)Nc1ccc(C(F)(F)F)cc1N1CCCCC1` has an IC50 of 27 µM (Endoplasmic reticulum aminopeptidase 2 (ERAP2, Homo sapiens, UniProt Q6P179, K392N); enzyme activity, inhibitor, fluorescence).
`CC(C)C[C@H](NC(=O)[C@H](Cc1ccccc1)NC(=O)c1cnccn1)B(O)O` has an IC50 of over 33 µM (ELANE; enzyme activity, inhibitor).
For `Cl.Cl.N.N.N.N.N.N.N.N.[N-3].[Ru+4].[Ru+4]`, the IC50 was 0.0022 µM (MCU; transporter uptake, inhibitor).
For `N#Cc1nn(C(=O)C2CCCC2)c2ncccc12`, the IC50 was 0.16 µM (ELANE; enzyme activity, inhibitor, fluorescence).
For `CC(=O)Oc1ccc(-c2coc3c4c(c(CC=C(C)C)c(OC(C)=O)c3c2=O)OC(C)(C)C=C4)cc1OC(C)=O`, the IC50 was 6.2 µM (MTOR; enzyme activity, inhibitor, ELISA).
With `COc1cc(OC)c2c(O)c3c(=O)cc(C)oc3cc2c1` the IC50 was over 100 µM (BACE1; enzyme activity, inhibitor, FRET).
The IC50 of `N.N.N.N.N.N.N.N.O=C(O)c1cccc1.O=C(O)c1cccc1.[Fe+2].[Fe+2].[N-3].[Ru+4].[Ru+4].c1cccc1.c1cccc1` is reported as 0.0105 µM (MCU; transporter uptake, inhibitor).
`Brc1cc2c(N3CCNCC3)nccn2c1` has an IC50 of 600 µM (BACE1; enzyme activity, inhibitor, FRET; pH 5).
`O=C(O)c1c(Cl)c(Cl)c(Cl)c(Cl)c1-c1c2cc(I)c(=O)c(I)c-2oc2c(I)c(O)c(I)cc12` has an IC50 of 6.9 µM (Delta-aminolevulinic acid dehydratase (Homo sapiens, UniProt P13716, C162A/K59N); enzyme activity, inhibitor, absorbance; pH 8).
The IC50 of `Nc1ncc(-c2nc(N3CCOCC3)nc(N3CCOCC3)n2)c(C(F)F)n1` is reported as 0.0499 µM (MTOR; ligand displacement, TR-FRET).
`CC(C)C[C@H](NC(=O)[C@H](Cc1ccccc1)NC(=O)[C@H](Cc1ccc(O)cc1)NC(=O)CNC(=O)[C@H](CCCCN)NC(=O)[C@H](CO)NC(=O)[C@H](CCC(N)=O)NC(=O)CNC(=O)[C@@H](NC(=O)[C@H](CO)NC(=O)[C@@H]1CCCN1C(=O)[C@H](CO)NC(=O)[C@H](CCC(N)=O)NC(=O)[C@H](Cc1ccc(O)cc1)NC(=O)[C@H](CCC(=O)O)NC(=O)[C@H](C)NC(=O)[C@H](CCCCN)NC(=O)[C@@H](N)Cc1ccccc1)C(C)C)C(=O)N[C@@H](Cc1ccccc1)C(=O)N[C@@H](CCCNC(=N)N)C(=O)N1CCC[C@H]1C(=O)N[C@@H](CCCNC(=N)N)C(=O)N[C@@H](CC(N)=O)C(N)=O` has an IC50 of 3e-05 µM (Neuromedin-U receptor 2 (Mus musculus, UniProt Q8BZ39); ligand displacement, radioligand; cell membranes).
